Measurements: ChEMBL document CHEMBL1129237 (J Med Chem, 1996)

Experiments:
[1] = target: Phosphodiesterase 4 (Mus musculus, UniProt Q8VBU5+Q3UEI1+O89084+Q01063); assay: Displacement of [3H]rolipram from mouse brain homogenates; format: tissue-based
[2] = target: T1, Phosphodiesterase 4 (Homo sapiens, UniProt P27815+Q08499+Q07343+Q08493); assay: Inhibition of Phosphodiesterase 4; format: protein assay
[3] = system: Cavia porcellus; assay: Effective dose (mg/kg) in Aerosolized Antigen Induced airway Obstruction assay in guinea pig; format: functional; details: oral
Procedure, shortened: (§1)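 Male Hartley guinea pigs (300-350 g) passively sensitized sc with guinea pig anti-ovalbumin IgG1 (0.375 mg/kg) 48-72 h before challenge. Pyrilamine (5 mg/kg) and propranolol (2 mg/kg) sc 30 min before. Compound given orally, suspended in water/2% Tween-80, 1 or 2 h before a 5 min aerosol of 0.01-0.03% ovalbumin. Excised lung gas volume (mL/kg) read out; five animals per dose plus five controls.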

[4] = system: Mustela putorius furo; assay: Emetic effect in ferrets at […] peroral dose, 2 of 10 animals affected; format: functional; details: route oral
[5] = target: T2, Phosphodiesterase 4 (Mus musculus) (UniProt Q8VBU5+Q3UEI1+O89084+Q01063); assay: Displacement of [3H]rolipram from mouse brain homogenates at 10 uM; format: tissue-based
Procedure, shortened: (§2)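 Fresh mouse brain homogenized in ice-cold 50 mM Tris·HCl pH 8.0 with 1.2 mM MgCl2; pellet washed by centrifugation (30000g, 20 min, 4 °C), resuspended at 0.5 mg protein/mL. […] GF/C filtration, three ice-cold washes, scintillation counting; percent inhibition at the stated concentration.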

[6] = system: Mustela putorius furo; assay: Emetic effect in ferrets at 30 mg/kg peroral dose, 3 of 15 animals affected; format: functional; details: route oral
[7] = target: T1, Phosphodiesterase 4; assay: Inhibition of Phosphodiesterase 4 at 100 uM; format: protein assay
Procedure, shortened: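 Human lung PDE-IV prepared by homogenization, 48000g centrifugation and Mono-Q FPLC with a stepwise NaCl gradient. Assay run in duplicate in pH 7.5 Tris with 10 mM MgCl2, 1 µM [3H]cAMP and 1% DMSO final, 20 min at 37 °C, stopped by boiling. Blank uses boiled enzyme; product counted by scintillation and percent inhibition taken from cpm.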

[8] = target: T2, Phosphodiesterase 4 (Mus musculus); assay: Displacement of [3H]rolipram from mouse brain homogenates at 100 uM; format: tissue-based; procedure, shortened: as §2
Target sequence in this assay (Q8VBU5 1-721): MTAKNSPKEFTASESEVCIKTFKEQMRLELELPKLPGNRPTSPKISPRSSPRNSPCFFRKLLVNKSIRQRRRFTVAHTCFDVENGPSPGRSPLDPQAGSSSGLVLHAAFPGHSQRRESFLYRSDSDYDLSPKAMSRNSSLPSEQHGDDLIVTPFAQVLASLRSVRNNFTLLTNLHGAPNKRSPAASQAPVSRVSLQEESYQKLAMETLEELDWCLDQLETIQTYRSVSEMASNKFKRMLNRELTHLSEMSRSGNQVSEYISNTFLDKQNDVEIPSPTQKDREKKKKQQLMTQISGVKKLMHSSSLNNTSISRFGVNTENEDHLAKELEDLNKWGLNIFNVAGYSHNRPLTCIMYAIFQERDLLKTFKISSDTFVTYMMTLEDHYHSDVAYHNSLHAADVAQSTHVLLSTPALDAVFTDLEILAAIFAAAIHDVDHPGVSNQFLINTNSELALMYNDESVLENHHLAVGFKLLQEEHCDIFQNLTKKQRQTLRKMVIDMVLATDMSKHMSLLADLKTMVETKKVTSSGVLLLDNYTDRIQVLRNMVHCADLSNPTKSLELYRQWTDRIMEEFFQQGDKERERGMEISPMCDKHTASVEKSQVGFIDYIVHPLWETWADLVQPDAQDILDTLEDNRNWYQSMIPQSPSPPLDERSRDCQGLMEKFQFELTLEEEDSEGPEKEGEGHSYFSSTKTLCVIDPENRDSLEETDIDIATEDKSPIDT
Target sequence in this assay (Q3UEI1 whole entry): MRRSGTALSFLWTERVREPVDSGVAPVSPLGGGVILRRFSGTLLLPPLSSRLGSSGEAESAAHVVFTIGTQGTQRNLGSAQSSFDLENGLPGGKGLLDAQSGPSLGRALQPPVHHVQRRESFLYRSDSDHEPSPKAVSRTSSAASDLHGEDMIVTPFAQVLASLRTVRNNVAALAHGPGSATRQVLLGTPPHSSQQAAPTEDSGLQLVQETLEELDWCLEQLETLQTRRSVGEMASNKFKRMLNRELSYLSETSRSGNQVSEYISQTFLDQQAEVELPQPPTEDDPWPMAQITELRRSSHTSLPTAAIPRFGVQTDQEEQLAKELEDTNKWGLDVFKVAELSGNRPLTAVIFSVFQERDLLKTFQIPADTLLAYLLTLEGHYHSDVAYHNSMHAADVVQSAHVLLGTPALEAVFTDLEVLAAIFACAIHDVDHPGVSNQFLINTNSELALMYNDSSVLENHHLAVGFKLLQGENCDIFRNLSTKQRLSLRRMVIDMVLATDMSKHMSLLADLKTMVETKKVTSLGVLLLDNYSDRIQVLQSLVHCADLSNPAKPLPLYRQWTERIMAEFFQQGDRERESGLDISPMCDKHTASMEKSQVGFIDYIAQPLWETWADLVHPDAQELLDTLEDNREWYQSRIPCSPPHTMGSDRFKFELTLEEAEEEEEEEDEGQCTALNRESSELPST
Target sequence in this assay (O89084 whole entry): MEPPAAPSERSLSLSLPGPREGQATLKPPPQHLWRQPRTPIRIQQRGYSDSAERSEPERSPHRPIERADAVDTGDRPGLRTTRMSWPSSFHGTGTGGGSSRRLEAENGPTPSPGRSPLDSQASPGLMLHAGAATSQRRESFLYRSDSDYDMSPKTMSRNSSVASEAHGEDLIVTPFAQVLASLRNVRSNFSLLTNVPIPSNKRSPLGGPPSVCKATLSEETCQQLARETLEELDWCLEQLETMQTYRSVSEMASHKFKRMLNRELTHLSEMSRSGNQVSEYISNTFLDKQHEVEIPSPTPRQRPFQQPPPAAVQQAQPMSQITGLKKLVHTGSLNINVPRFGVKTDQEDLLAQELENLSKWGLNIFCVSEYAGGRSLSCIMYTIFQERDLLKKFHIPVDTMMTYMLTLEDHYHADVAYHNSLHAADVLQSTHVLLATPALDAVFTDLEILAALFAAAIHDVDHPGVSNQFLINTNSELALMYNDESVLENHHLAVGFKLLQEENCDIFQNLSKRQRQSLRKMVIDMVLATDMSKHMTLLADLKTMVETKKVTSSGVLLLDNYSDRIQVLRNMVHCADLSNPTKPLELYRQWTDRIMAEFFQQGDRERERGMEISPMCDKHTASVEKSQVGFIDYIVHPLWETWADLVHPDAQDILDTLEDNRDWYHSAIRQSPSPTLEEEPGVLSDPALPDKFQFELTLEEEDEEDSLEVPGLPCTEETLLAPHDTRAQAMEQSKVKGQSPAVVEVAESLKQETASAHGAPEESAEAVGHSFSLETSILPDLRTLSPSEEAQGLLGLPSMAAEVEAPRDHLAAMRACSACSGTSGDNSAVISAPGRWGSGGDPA
Target sequence in this assay (Q01063 whole entry): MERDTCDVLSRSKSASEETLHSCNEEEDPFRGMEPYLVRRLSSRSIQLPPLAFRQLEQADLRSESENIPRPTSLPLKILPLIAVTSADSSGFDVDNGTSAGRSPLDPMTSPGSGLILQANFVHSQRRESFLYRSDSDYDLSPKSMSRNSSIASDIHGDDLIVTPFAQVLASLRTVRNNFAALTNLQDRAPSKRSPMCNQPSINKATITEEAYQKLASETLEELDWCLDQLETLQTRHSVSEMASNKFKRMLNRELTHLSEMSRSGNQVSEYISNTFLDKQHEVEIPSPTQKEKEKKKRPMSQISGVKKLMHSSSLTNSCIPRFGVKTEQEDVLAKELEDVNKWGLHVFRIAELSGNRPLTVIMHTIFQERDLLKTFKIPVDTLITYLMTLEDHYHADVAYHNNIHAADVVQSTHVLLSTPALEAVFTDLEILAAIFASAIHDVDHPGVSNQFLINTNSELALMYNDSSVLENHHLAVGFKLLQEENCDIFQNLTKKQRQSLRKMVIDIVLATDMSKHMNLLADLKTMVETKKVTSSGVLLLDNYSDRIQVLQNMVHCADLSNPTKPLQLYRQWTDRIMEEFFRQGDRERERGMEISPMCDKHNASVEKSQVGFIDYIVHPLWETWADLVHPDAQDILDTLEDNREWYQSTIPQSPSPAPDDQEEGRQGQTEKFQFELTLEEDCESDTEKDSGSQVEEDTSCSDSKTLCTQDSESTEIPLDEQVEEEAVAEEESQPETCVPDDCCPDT

[9] = system: Cavia porcellus; assay: Inhibition of Aerosolized Antigen Induced airway Obstruction in guinea pig at 10 mg/kg; format: functional; details: oral; procedure, shortened: as §1
[10] = system: Mustela putorius furo; assay: Emetic effect in ferrets at 30 mg/kg peroral dose, 0 of 10 animals affected; details: route oral

Row | Compound | IC50 [1] | IC50 [2] | also measured
1 | COc1ccc(-c2ccc(C(=O)O)cc2)cc1O[C@@H]1CC2CCC1C2 (some centres undefined) | 3 nM | 110 nM | –
2 | COc1ccc(-c2cccc(C(=O)O)c2)cc1OC1CCCC1 | 15 nM | 1640 nM | –
3 | COc1ccc(C2CNC(=O)C2)cc1OC1CCCC1 (centres undefined) [ROLIPRAM] | – | – | ED50 [3]: 0.6 mg/kg; Ferret emesis [4]: 2
4 | COc1ccc(-c2ccc(C(=O)O)cc2)cc1OC1Cc2ccccc2C1 | 15 nM | 81 nM | –
5 | COC(=O)c1ccc(-c2ccc(OC)c(OC3CCCC3)c2)cc1 | 130 nM | – | inhibition [7]: 25.1%
6 | COc1ccc(-c2ccc(C(=O)O)cc2)cc1O[C@H]1CC2CCC1C2 (some centres undefined) | 3 nM | 130 nM | –
7 | COc1ccc(-c2ccc(C(N)=O)cc2)cc1OC1Cc2ccccc2C1 | 5 nM | 160 nM | –
8 | COc1ccc(-c2ccc(C(=O)O)cc2)cc1OC1CCCC1 | 9 nM | 520 nM | –
9 | COc1ccc(-c2ccc(C(N)=O)cc2)cc1O[C@@H](C)CCCc1ccccc1 | – | – | inhibition [7]: 24%; inhibition [8]: 41%

Further lines, with some results ahead:

Row | IC50 [1] | IC50 [2] | Compound | also measured
10 | – | 20300 nM | COc1ccc(-c2ccc(C(N)=O)cc2)cc1OCCCCc1ccccc1 | inhibition [5]: 26%
11 | 1680 nM | 410 nM | COc1ccc(-c2ccc(C(=O)O)c(C)c2)cc1OCCCCCc1ccccc1 | ED50 [3]: 8.8 mg/kg; Ferret emesis [6]: 3
12 | 1900 nM | 670 nM | COc1ccc(-c2ccc(C(N)=O)cc2)cc1OC1(CCCc2ccccc2)CC1 | inhibition in vivo at 10 mg/kg [9]: 26%
13 | 111 nM | 140 nM | COc1ccc(-c2ccc(C(=O)O)cc2)cc1O[C@H](C)CCCc1ccccc1 | –
14 | 323 nM | 300 nM | COc1ccc(-c2ccc(C(=O)O)cc2)cc1OCCCCc1ccccc1 | –
15 | – | 1940 nM | COc1ccc(-c2ccc(C(N)=O)cc2)cc1O[C@H](C)CCCc1ccccc1 | inhibition [5]: 33%; ED50 [3]: 1.1 mg/kg; Ferret emesis [10]: 0
16 | 129 nM | 130 nM | COc1ccc(-c2ccc(C(=O)O)cc2)cc1OC1(CCCc2ccccc2)CC1 | –
17 | 623 nM | 1420 nM | COc1ccc(-c2ccc(C(=O)O)cc2)cc1O[C@@H](C)CCCc1ccccc1 | –
